Test results published in ChEMBL document CHEMBL1127026, “Novel antagonists of 5-HT3 receptors. Synthesis and biological evaluation of piperazinylquinoxaline derivatives” (J Med Chem, 1993).

Tests used:
[1] = test system: 5-HT3 receptor (Cavia porcellus); experiment: Tested for the antagonistic activity against 5-hydroxytryptamine 3 receptor from guinea pig ileum; design: concentration or dose not given beside the values; details: concentration not given here
Rattus norvegicus = experiment: Tested in vivo for antagonistic activity to bradycardic effect of 5-HT in anesthetized rats; type: functional; details: read-out: ID50
Summary of the method: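 Male Sprague-Dawley rats (500-550 g), urethane 1 g/kg ip. Heart rate derived from carotid arterial pressure. Serotonin 4 μg/kg iv bolus every 15 min; compounds given iv via the jugular vein 2 min before serotonin. Percent inhibition of bradycardia recorded; ID50 by Litchfield-Wilcoxon.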

[2] = target: Serotonin 2 (5-HT2) receptor (Rattus norvegicus) (UniProt P30994+P08909+P14842); experiment: Tested for antagonistic activity against 5-hydroxytryptamine 2 receptor from rat thoracic aorta; type: functional, tissue-based; design: concentration or dose not given beside the values; details: concentration not given here
Chain of Serotonin 2 (5-HT2) receptor (Rattus norvegicus) (P08909 whole entry, looked up): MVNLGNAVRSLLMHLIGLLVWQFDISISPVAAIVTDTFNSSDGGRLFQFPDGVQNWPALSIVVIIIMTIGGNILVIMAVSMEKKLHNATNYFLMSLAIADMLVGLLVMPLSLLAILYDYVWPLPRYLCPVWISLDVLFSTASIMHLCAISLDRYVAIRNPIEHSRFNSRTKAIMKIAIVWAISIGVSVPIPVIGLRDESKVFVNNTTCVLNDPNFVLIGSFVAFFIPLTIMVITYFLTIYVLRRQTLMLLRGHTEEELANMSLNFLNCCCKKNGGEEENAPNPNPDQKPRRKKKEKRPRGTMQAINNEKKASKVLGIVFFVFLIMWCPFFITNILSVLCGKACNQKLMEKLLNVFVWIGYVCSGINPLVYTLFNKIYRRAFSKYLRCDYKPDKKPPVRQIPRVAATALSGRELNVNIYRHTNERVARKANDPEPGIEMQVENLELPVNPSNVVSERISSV
Chain of Serotonin 2 (5-HT2) receptor (Rattus norvegicus) (P14842 whole entry, looked up): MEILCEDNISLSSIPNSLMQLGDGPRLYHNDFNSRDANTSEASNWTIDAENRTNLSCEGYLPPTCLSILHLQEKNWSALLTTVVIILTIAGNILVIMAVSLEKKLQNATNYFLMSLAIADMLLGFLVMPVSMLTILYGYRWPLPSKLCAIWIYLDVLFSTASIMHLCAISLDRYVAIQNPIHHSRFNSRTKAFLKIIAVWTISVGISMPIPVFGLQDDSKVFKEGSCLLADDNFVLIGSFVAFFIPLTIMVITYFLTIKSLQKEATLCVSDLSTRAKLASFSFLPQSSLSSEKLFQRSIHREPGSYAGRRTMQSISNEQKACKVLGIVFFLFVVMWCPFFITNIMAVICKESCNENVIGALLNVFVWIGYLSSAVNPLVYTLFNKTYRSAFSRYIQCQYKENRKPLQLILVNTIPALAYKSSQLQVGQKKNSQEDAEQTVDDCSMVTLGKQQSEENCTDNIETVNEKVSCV
Chain of Serotonin 2 (5-HT2) receptor (Rattus norvegicus) (P30994 whole entry, looked up): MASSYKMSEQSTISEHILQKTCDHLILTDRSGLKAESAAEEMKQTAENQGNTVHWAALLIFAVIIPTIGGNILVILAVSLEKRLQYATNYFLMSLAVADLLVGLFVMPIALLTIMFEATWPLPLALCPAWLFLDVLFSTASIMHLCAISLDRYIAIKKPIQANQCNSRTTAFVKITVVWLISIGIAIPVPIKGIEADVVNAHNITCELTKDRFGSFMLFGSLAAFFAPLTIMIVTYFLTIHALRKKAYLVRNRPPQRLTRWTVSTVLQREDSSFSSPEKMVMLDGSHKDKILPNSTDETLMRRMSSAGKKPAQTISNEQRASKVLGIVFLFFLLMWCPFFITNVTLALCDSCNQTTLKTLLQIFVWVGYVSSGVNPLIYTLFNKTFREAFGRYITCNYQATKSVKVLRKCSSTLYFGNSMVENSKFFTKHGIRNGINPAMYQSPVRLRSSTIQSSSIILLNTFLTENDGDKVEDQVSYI
Summary of the method: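 Thoracic aorta rings (2-3 mm) from male Wistar rats (200-250 g), resting tension 1.5 g, equilibrated 60-90 min. Contracted with 5-HT 3×10^-6 M, taken as 100%. Compounds at 10^-5 M were incubated for 30 min before 5-HT was re-added. Inhibition given as % of the prior response. Means ± SE of 4-6 experiments.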

Cavia porcellus = species on record: Cavia porcellus; experiment: Antagonism to 2-methyl-5-HT induced contractions in guinea pig ileum; type: functional; details: read-out: pA2 (converted)
Summary of the method: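 Isometric recording at 0.5 g resting tension in physiological salt solution gassed with 95% O2/5% CO2 at 37 °C, after 30-min equilibration. Tissue incubated 30 min with a single antagonist concentration before agonist; pA2 calculated against 2-methyl-5-HT by Furchgott's single-concentration method, […]. Means of three to six experiments.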

[3] = target: T1, Serotonin 3 (5-HT3) receptor (Rattus norvegicus, UniProt P35563+Q9JJ16); experiment: Displacement of binding of [3H]-BRL 43694 to 5-hydroxytryptamine 3 receptor in rat cerebral cortex; type: tissue-based
T1 sequence (P35563 whole entry): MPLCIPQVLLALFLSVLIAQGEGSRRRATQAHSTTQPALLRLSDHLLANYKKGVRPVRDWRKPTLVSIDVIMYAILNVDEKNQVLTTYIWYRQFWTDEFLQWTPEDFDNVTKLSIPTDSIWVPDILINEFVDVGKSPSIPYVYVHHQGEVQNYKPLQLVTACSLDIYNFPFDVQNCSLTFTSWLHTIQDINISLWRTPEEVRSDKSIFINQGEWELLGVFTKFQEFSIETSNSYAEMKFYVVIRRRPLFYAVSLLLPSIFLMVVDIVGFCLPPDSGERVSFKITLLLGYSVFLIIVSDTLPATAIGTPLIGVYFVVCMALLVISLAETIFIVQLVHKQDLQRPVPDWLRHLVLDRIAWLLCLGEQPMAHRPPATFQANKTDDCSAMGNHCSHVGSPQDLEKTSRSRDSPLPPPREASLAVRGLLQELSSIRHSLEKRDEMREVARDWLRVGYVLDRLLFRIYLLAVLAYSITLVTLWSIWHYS
T1 sequence (Q9JJ16 whole entry): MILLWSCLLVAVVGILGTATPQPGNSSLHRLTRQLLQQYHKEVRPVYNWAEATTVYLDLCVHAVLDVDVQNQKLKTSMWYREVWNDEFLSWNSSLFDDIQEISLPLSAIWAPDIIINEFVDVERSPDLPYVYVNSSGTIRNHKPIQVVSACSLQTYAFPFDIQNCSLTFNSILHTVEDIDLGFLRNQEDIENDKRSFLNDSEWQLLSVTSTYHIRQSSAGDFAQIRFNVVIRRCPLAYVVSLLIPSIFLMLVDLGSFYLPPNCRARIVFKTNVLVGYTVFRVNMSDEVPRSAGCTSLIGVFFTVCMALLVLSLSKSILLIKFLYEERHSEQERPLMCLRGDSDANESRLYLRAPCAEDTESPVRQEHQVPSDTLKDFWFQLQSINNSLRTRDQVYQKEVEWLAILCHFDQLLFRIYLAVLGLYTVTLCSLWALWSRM

[4] = target: Serotonin 1 (5-HT1) receptor (Rattus norvegicus, UniProt P28564+P30940+P19327+P28565); experiment: Displacement of binding of [3H]-5-HT to 5-hydroxytryptamine 1 receptor in rat cerebral cortex; type: tissue-based
Summary of the method: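 Rat cortical membranes homogenized in 50 mM Tris-HCl, centrifuged, pre-incubated at 37 °C for 10 min, then resuspended with 0.1% ascorbic acid and 10 μM pargyline. Incubated with 0.3 nM [3H]-5-HT for 10 min at 37 °C. Nonspecific binding defined with 10 μM 5-HT. Filtered and counted by scintillation. Means of 3-6 experiments.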

inhibition [1]	inhibition [2]	Ki [3]	Ki [4]	SMILES	ED50 (Rattus norvegicus)	Kb (Cavia porcellus)
7.7%	–	–	–	N#Cc1nc2cc([N+](=O)[O-])ccc2nc1N1CCNCC1	–	–
7.4%	–	–	–	CC(=O)c1ccc(N2CCN(c3nc4ccccc4nc3C#N)CC2)cc1	–	–
28.4%	–	–	–	N#Cc1nc2ccccc2nc1N1CCN(Cc2ccc3c(c2)OCO3)CC1	–	–
12.4%	20.5%	–	–	N#Cc1nc2ccccc2nc1N1CCN(Cc2ccccc2)CC1	–	–
10.6%	–	–	–	COc1ccccc1N1CCN(c2nc3ccccc3nc2C#N)CC1	–	–
15.8%	4.6%	–	–	Cc1ccc(N2CCN(c3nc4ccccc4nc3C#N)CC2)cc1	–	–
39.5%	18.3%	–	–	N#Cc1nc2ccccc2nc1N1CCN(c2cccc(C(F)(F)F)c2)CC1	–	–
29.2%	25%	–	–	N#Cc1nc2ccccc2nc1N1CCN(CCc2ccccc2)CC1	–	–
14.4%	5.1%	–	–	CCOC(=O)CN1CCN(c2nc3ccccc3nc2C#N)CC1	–	–
63.3%	12.5%	40 nM	> 1000 nM	CCCN1CCN(c2nc3ccccc3nc2C#N)CC1	0.38 mg/kg	1000 nM
11%	7%	–	–	N#Cc1nc2ccccc2nc1N1CCN(c2ccc(Cl)cc2)CC1	–	–
3.5%	4.6%	–	–	COc1cccc(N2CCN(c3nc4ccccc4nc3C#N)CC2)c1	–	–
12.5%	–	–	–	CCCCN1CCN(c2nc3ccccc3nc2C#N)CC1	–	–
21.3%	–	–	–	CCN1CCN(c2nc3ccc([N+](=O)[O-])cc3nc2C#N)CC1	–	–
18%	–	–	–	N#Cc1nc2ccccc2nc1N1CCN(c2ccc([N+](=O)[O-])cc2)CC1	–	–
21.4%	–	–	–	N#Cc1nc2ccccc2nc1N1CCN(c2ccc(F)cc2)CC1	–	–
–	9.1%	8 nM	> 1000 nM	C=CCN1CCN(c2nc3ccccc3nc2C#N)CC1	0.02 mg/kg	0.0631 nM
18%	3.9%	–	–	CCCCCN1CCN(c2nc3ccccc3nc2C#N)CC1	–	–
21.9%	8.4%	–	–	N#Cc1nc2ccccc2nc1N1CCN(c2ccccc2)CC1	–	–
80.5%	9.1%	100 nM	> 1000 nM	CCN1CCN(c2nc3ccccc3nc2C#N)CC1	0.015 mg/kg	63.1 nM
43.5%	–	–	–	CCN1CCN(c2nc3ccc(N)cc3nc2C#N)CC1	–	–

SMILES	inhibition [1]	inhibition [2]	Ki [3]	Ki [4]	ED50 (Rattus norvegicus)	Kb (Cavia porcellus)
Cc1nccn1CC1CCc2c(c3ccccc3n2C)C1=O (centres undefined) [ONDANSETRON]	–	0.6%	–	–	0.0004 mg/kg	126 nM
CN1[C@@H]2CC[C@H]1C[C@@H](OC(=O)c1c[nH]c3ccccc13)C2.Cl	–	2.4%	3.8 nM	> 1000 nM	0.002 mg/kg	3.98 nM
N#Cc1nc2ccccc2nc1N1CCNCC1	63.7%	9.1%	90 nM	345 nM	0.027 mg/kg	1580 nM
CN1CCN(c2nc3ccccc3nc2C#N)CC1	48.4%	–	–	–	–	–
